Source: ChEMBL document CHEMBL1123777 (J Med Chem, 1987)
pEC50, pIC50: −log10 of the molar value.

Columns and labels:
Oryctolagus cuniculus = species on record: Oryctolagus cuniculus; assay: Ability to relax the electrically stimulated rabbit ear artery was determined; assay type: functional
Outline: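 Isolated, perfused rabbit ear artery under electrical stimulation; inhibition of the neurogenic response taken as the D-2 agonist read-out. Concentration–response curves were also run in the presence of (S)-sulpiride at several nM concentrations. Points are mean ± SEM of at least four experiments.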

[1] = molecular target: D(1A) dopamine receptor (Rattus norvegicus) (UniProt P18901); conditions: Striatum
D(2) dopamine receptor = D(2) dopamine receptor (Bos taurus, UniProt P20288); assay: Displacement of [3H]spiroperidol from homogenized bovine pituitary Dopamine receptor D2
D(1A) dopamine receptor [2] = molecular target: T1, D(1A) dopamine receptor (Rattus norvegicus, UniProt P18901); assay: Dopamine receptor D1 agonist efficacy was measured with stimulation of dopamine-sensitive rat adenylate cyclase in caudate membranes; assay type: functional, cell membranes, Membrane
D(1A) dopamine receptor [3] = molecular target: T1, D(1A) dopamine receptor; assay: Dopamine receptor D1 agonist efficacy was measured with stimulation of dopamine-sensitive rat adenylate cyclase in caudate membranes; NS means not significant.; assay type: functional, cell membranes, Membrane
D(1A) dopamine receptor [4] = molecular target: T1, D(1A) dopamine receptor; assay: Dopamine receptor D1 agonist efficacy was measured with stimulation of dopamine-sensitive rat adenylate cyclase in caudate membranes. Partial agonist, maximum effect 59% of dopamine maximum effect; assay type: functional, cell membranes, Membrane
D(1A) dopamine receptor [5] = molecular target: T1, D(1A) dopamine receptor; assay: Dopamine D1 agonist efficacy was measured with stimulation of dopamine-sensitive rat adenylate cyclase in caudate membranes; assay type: functional, cell membranes, Membrane
D(1A) dopamine receptor [6] = molecular target: T1, D(1A) dopamine receptor; assay: Dopamine receptor D1 agonist efficacy was measured with stimulation of dopamine-sensitive rat adenylate cyclase in caudate membranes. Partial agonist, maximum effect 60% of dopamine maximum effect.; assay type: functional, cell membranes, Membrane
[7] = molecular target: D(1A) dopamine receptor (Rattus norvegicus) (UniProt P18901); conditions: Striatum; remark: listed apart in the source

Chain of D(1A) dopamine receptor (Rattus norvegicus) (P18901 whole entry): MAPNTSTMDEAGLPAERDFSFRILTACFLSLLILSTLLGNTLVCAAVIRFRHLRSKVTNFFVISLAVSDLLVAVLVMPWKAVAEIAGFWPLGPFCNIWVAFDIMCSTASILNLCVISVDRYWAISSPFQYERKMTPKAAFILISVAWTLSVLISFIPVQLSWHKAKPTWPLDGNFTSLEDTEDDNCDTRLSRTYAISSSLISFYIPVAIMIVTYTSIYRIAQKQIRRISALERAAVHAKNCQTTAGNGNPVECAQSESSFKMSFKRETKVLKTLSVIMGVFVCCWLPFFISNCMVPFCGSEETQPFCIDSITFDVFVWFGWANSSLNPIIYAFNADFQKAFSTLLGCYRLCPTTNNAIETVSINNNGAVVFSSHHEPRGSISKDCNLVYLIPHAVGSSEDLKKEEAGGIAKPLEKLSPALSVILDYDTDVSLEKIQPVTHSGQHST
T1 sequence (P18901 whole entry): as above
Chain of D(2) dopamine receptor (P20288 whole entry): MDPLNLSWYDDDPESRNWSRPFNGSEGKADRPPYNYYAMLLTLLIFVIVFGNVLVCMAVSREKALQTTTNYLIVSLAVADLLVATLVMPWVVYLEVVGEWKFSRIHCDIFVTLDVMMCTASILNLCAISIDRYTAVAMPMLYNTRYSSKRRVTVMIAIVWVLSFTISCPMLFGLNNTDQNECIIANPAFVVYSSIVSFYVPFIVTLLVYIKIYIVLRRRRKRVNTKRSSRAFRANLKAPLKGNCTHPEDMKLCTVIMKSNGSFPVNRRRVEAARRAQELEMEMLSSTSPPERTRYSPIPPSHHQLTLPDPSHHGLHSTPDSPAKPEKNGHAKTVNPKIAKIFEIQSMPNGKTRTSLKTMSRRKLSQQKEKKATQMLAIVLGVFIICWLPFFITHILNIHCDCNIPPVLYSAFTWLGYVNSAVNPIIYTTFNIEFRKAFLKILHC

Row | Structure (SMILES) | pEC50 (Oryctolagus cuniculus) | pIC50 (D(2) dopamine receptor) | further results
1 | Oc1ccc(C2CNCCc3c2cc(O)c(O)c3Cl)cc1 (configuration not stated) [FENOLDOPAM] | 5.92 |  | K bind [1]: 3 nM
2 | NCCc1ccc(O)c(O)c1 [DOPAMINE] | 7.12 |  | 
3 | CCCN(CCC)CCc1cccc2c1CC(=O)N2 [ROPINIROLE] |  | 5.17 | 
4 | CCCN(CCC)CCc1ccc(O)c(O)c1 | 7.10 |  | pEC50 (D(1A) dopamine receptor [2]): 4.90
5 | NCCc1cccc2nc(O)sc12 | 6.00 | < 5.00 | EC50 (D(1A) dopamine receptor [3]): Not Active
6 | CNCCc1ccc(O)c2nc(O)sc12 | 8.22 |  | 
7 | NCCc1ccc(O)c2c1CC(=O)N2 |  | 5.31 | pEC50 (D(1A) dopamine receptor [4]): 5.33; K bind [1]: 700 nM
8 | CCCN(CCC)CCc1ccc(O)c2c1CC(=O)N2 [SKF-89124A] | 8.74 | 6.28 | pEC50 (D(1A) dopamine receptor [5]): 4.70
9 | CCCN(CCC)CCc1ccc(O)c2nc(O)oc12 | 8.10 | 5.92 | 
10 | CCCN(CCC)CCc1cccc2nc(O)sc12 | 7.55 | 6.00 | 
11 | CCCN(CCC)CCc1c(Cl)cc(O)c2nc(O)sc12 | 7.30 |  | 
12 | NCCc1ccc(O)c2nc(O)sc12 | 7.52 | 5.70 | pEC50 (D(1A) dopamine receptor [6]): 6.53; K bind [7]: 9 nM
13 | CCCN(CCC)CCc1ccc(O)c2nc(O)sc12 | 10.55 | 7.31 | 
14 | CCCN(CCC)CCc1ccc(O)c2[nH]c(O)nc12 | 8.05 | 6.00 | 
15 | CCCN(CCC)CCc1ccc(O)c2c1C(=O)C(=O)N2 | 8.15 | 6.25 | EC50 (D(1A) dopamine receptor [3]): Not Active
